This is one part of a sample in which hits are shown more often than they occur.
HCT116 bCat-KO: beta-catenin-lacking colon tumor cell growth suppression. viability, % at 10 µM. AID 818. HCT116 beta-catenin knockout viability, CellTiter-Glo, 60 h; stronger effect = lower value. 140,000 compounds, 1.5% hits;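 active means viability at or under a set limit, the compound median less 4 SD, cut at about 6% in these data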
H69AR inhibit: growth inhibitors of human H69AR lung tumor cells. H69AR lung tumor viability, ATP luminescence, 72 h; stronger effect = lower value. viability, % at 10 µM. 85,000 compounds, 6% hits. AID 598;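 active means viability at or below 40%; inactive means viability above 40%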;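 further: multidrug resistant small cell line overexpressing MRP-1 efflux transporter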
HCT116 PTEN-null: PTEN-deleted cell growth suppression; AID 827; viability, % at 10 µM; 140,000 compounds, 1.2% hits; HCT116 PTEN-null viability, CellTiter-Glo, 60 h; stronger effect = lower value;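 active means viability at or below a set limit, 4 SD under the median of all tested compounds, cut at about 3.7% in these data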;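 further: PTEN knockout HCT116 line with beta catenin targeted HCT116 as companion control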
HUVEC inhibit: human endothelial cell proliferation inhibition | HUVEC proliferation, CellTiter-Glo luminescence, 72 h; stronger effect = lower value | viability, % at 10 µM (by protocol) | 86,000 compounds, 1.1% hits | AID 648;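 active means viability at or below 30%; inactive means viability above 30%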
Fibroblast inh: blocks proliferation of human lung fibroblasts; LL 47 human lung fibroblast viability, ATP luminescence; stronger effect = lower value; viability, % at 10 µM; 85,000 compounds, 1.1% hits; AID 719;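 active means viability at or below 50% in the single dose screen; inactive means viability above 50%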;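 further: compound exposure lasted 72 h before the ATP readout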
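Material: human LL 47 lung fibroblast cells; quantity: 1,150 cells/well; medium: IMEM plus 15% FBS; doses: 0.1% DMSO in all compound wells; timing: overnight attachment after seeding, then 72 h compound exposure at 37 °C; detection: CellTiter-Glo luminescence; measure: % viability of median cell-only signal; controls: cell-only wells, no compound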
A number is an active result; . = inactive; / = no result given.

SMILES | HCT116 bCat-KO | H69AR inhibit | HCT116 PTEN-null | HUVEC inhibit | Fibroblast inh
O=C(CSc1ccc2ccccc2c1)Nc1ccc(S(=O)(=O)Nc2nccs2)cc1 | . | / | . | / | /
CCOC(=O)c1ccccc1NC(=O)COC | . | . | . | . | .
CCCCn1c(SCc2ccc(Cl)cc2)nc2c1c(=O)[nH]c(=O)n2C | . | 26.7 | . | . | .
CCN(CC)c1ccc2c(C)c(-c3ccc(N)cc3)c(=O)oc2c1 | . | . | . | . | .
O=C(c1ccccc1)c1ccc2nc(N3CCN(C(=O)c4ccco4)CC3)c3nncn3c2c1 | . | 18 | . | . | .
Cc1ccccc1-c1nc(CN2CCC(C(=O)NCCC3=CCCCC3)CC2)c(C)o1 | 2.4 | 28.2 | 2.4 | 4.8 | .
Cc1ccc(Nc2nnc(SCC(=O)NCCN3C(=O)CSC3=O)s2)cc1C | . | / | . | / | /
COc1cc2cc(C(c3nnnn3C3CCCC3)N3CCc4ccccc43)c(=O)[nH]c2cc1OC (stereo not drawn) | . | 30.9 | . | . | 36.5
N#Cc1ccsc1NC(=O)CSc1ncn[nH]1 | . | . | . | . | .
Cc1cc(NCCN2CCOCC2)n2ncc(-c3ccccc3)c2n1 | . | 25 | . | . | .
COC(=O)c1cn(NC(=O)/C=C/c2ccc(OC)c(OC)c2)c(=O)c2ccccc12 | . | / | . | / | /
CCCCCc1nc2sc3c(c2c(=O)n1NC(=O)c1ccc([N+](=O)[O-])cc1)CC(C)(C)OC3 | . | / | . | / | /
COC(=O)c1ccccc1OCCCN(C)C | . | / | . | / | /
O=C(CSCc1ccccc1)Nc1ccc(Cl)cn1 | . | . | . | . | .
CC1CCCCC1NC(=S)Nc1ccc(SC(F)F)cc1 (stereo not drawn) | . | 32 | . | . | 44
CNC(=S)N1CCN(C(=O)C2CCCO2)CC1 (stereo not drawn) | . | / | . | / | /
CCc1nnc2n1N=C(c1ccc(-c3cc(Cl)ccc3Cl)o1)CS2 | 1.4 | 8.5 | 1.7 | . | .
CCCc1sc(N/N=C/c2ccccn2)nc1-c1ccc(F)cc1 | 3.2 | 13.1 | 3.1 | 14.7 | 19.3
CCOc1ccc2[nH]c(=O)c(CN(Cc3cccs3)Cc3nnnn3C(C)(C)CC)cc2c1 | . | 28 | . | . | .
O=C(Nc1ccc2snnc2c1)Nc1cccc2ccccc12 | . | 9.3 | . | . | .
O=C(/C=C/c1ccccc1)Nc1cc(S(=O)(=O)N2CCOCC2)ccc1N1CCCC1 | . | / | . | / | /
O=C(Nc1nnc(-c2ccc3c(c2)CCCC3)o1)c1ccccc1 | . | 38.1 | . | 22.7 | .
CCOc1nc(-c2ccccc2)ccc1-c1noc(-c2ccc(OC)c(OC)c2)n1 | / | 32 | / | . | .
Cc1ccc(/C=N/NC(=O)C(C)Oc2ccccc2[N+](=O)[O-])s1 (stereo not drawn) | . | / | . | / | /
CCCN(CCC)C(=O)NC1CC(=O)N(c2ccc(OC)cc2)C1 (stereo not drawn) | . | / | . | / | /
SMILES | HCT116 bCat-KO | H69AR inhibit | HCT116 PTEN-null | HUVEC inhibit | Fibroblast inh
COc1nc(-c2ccccc2)ccc1-c1noc(-c2ccccc2)n1 | . | . | . | . | .
CC(O)CNCc1ccc(-c2ccccc2)cc1 (stereo not drawn) | . | / | . | / | /
COc1cccc(/C=N/n2c(N)nc3ccccc32)c1OC | . | . | . | . | .
O=C(COC(=O)c1cc(-c2ccccc2)nc2ccccc12)Nc1ccc2c(c1)OCO2 | . | / | . | / | /
O=C(COC(=O)CNC(=O)c1ccccc1)Nc1ccc(Cl)cc1C(F)(F)F | . | / | . | / | /
Cc1ccc(-c2nnn(CC(=O)N(CC(=O)NCC3CCCO3)c3ccc(F)c(Cl)c3)n2)o1 (stereo not drawn) | . | . | . | . | .
CCOC(=O)c1c(C)[nH]c(C)c1C(=O)COC(=O)/C=C/c1ccc(Cl)cc1 | . | / | . | / | /
CN1CCN(c2nc3ccccc3nc2C(C#N)C(=O)OC2CCCCC2)CC1 (stereo not drawn) | . | 19 | . | 3.7 | .
Cc1sc(NC(=O)Cn2[nH]c(=O)c3ccccc3c2=O)nc1-c1ccccc1 | . | / | . | / | /
Cc1ccc(C)c(Cn2c(=O)n(CCCC(=O)NCc3ccco3)c(=O)c3ccccc32)c1 | . | 36.0 | . | . | .
CC[n+]1c(/C=C/Nc2ccccc2)sc2ccccc21 | . | / | . | / | /
Cc1c(N=Cc2ccc(Br)s2)cccc1[N+](=O)[O-] | . | / | . | / | /
COC(=O)c1ccccc1NC(=O)CSc1nc(-c2ccco2)cc(C(F)(F)F)n1 | . | 24 | . | . | .
Cc1c(NC(=O)C(=O)/C=C(\O)c2ccc(Br)cc2)c(=O)n(-c2ccccc2)n1C | . | / | . | / | /
Cc1cccc2c1NC(=O)C2(c1ccc(O)cc1)c1ccc(O)cc1 | . | / | . | / | /
COc1ccc(CCn2c(N3CCN(C)CC3)nc3c2c(=O)[nH]c(=O)n3C)cc1 | . | . | . | . | .
Cc1cc(C)c(Cc2c(C)nc3c(C(=O)NCc4ccco4)cnn3c2C)c(C)c1 | . | . | . | . | .
CCOC(=O)N1CCN(C(=O)c2ccc(C)c(S(=O)(=O)Nc3ccccc3)c2)CC1 | . | 36 | . | . | .
Cc1c(Cl)ccc2sc(NC(=O)CN3C(=O)c4ccccc4C3=O)nc12 | 0.8 | / | 0.5 | / | /
COC(=O)c1sc(=S)sc1C(=O)OC | . | . | . | . | /
Cc1ccc(S(=O)(=O)c2cc3c(=O)n4cccc(C)c4nc3n(CC3CCCO3)c2=N)cc1 (stereo not drawn) | / | 40 | / | . | .
O=[N+]([O-])c1cc(S(=O)(=O)C(F)(F)F)ccc1Sc1nc2ccccc2[nH]1 | 1.5 | 1.7 | 1.3 | 18 | 12
CCCCNc1ncnc2c1cnn2-c1ccc(C)cc1C | . | 37 | . | . | .
CCOC(=O)C1=C(Cc2ccc(F)cc2)C(=O)c2ccccc2C1=O | . | 0.8 | . | 6.5 | .
CC(=O)O[C@@]12CO[C@@H]1C[C@H](O)[C@@]1(C)C(=O)[C@H](O)C3=C(C)[C@@H](OC(=O)[C@H](O)[C@@H](NC(=O)OC(C)(C)C)c4ccccc4)C[C@](O)([C@@H](OC(=O)c4ccccc4)[C@H]21)C3(C)C | / | 23 | / | . | .
SMILES | HCT116 bCat-KO | H69AR inhibit | HCT116 PTEN-null | HUVEC inhibit | Fibroblast inh
COc1ccc(NC(=O)c2ccccn2)cc1 | . | / | . | / | /
COC(=O)c1[nH]c2ccc(C)cc2c1NC(=O)NC1CCCCC1 | 5.2 | . | . | . | .
CCc1nc(SCC(=O)NCc2ccccc2)c2c(=O)n(C)c(=O)n(C)c2n1 | . | 27 | . | . | .
Cn1c(=O)cc(SCC(=O)NCC2COc3ccccc3O2)c2ccccc21 (stereo not drawn) | . | . | . | . | 40
CCCCCCCC(O)CC(CC1CCCCC1)C(=O)NN (stereo not drawn) | . | / | . | / | /
Cc1ccc(S(=O)(=O)/C(C#N)=C/c2c(N3CCC(C(N)=O)CC3)nc3c(C)cccn3c2=O)cc1 | . | . | . | . | .
O=C(CSc1nnnn1-c1ccccc1)CC(=O)Nc1ccc(Cl)cc1 | . | 17.3 | . | . | .
CCOC(=O)c1c(NC(C)=O)sc2c(OC)cccc12 | . | . | . | . | .
COc1ccc2nc(NC(=O)c3cccc(OCc4c(C)noc4C)c3)sc2c1 | . | 21 | . | . | .
CCOC(=O)C1C(=O)C=C(c2cccc(NS(C)(=O)=O)c2)CC1c1ccco1 (stereo not drawn) | . | 37.0 | . | . | .
CCn1c(SCC(=O)Nc2cc3oc4ccccc4c3cc2OC)nnc1-c1cccs1 | . | 2.3 | . | . | .
COc1ccc(C(=O)N/N=C(\c2ccccc2)c2ccccn2)cc1 | 4.6 | / | . | / | /
COCCNC(=O)CSc1nc2ccc(N3CCOCC3)cc2c(=O)n1CCc1ccccc1 | . | . | . | . | .
CCOc1cc(/C=C/C(=O)c2ccc(C)cc2)ccc1OCC(=O)N(C)C | 1.6 | / | 1.7 | / | /
